Test results reported in ChEMBL document CHEMBL1125654, “New inhibitors of human renin that contain novel replacements at the P2 site” (J Med Chem, 1991).
pIC50: −log10 of the molar value.

Tests used:
Renin [1] = target: T1, Renin (Homo sapiens, UniProt P00797); assay: Inhibitory activity against monkey plasma renin.; type: cell-free, Cercopithecidae; settings: target entry is the homologue from another species
T1 sequence (P00797 whole entry): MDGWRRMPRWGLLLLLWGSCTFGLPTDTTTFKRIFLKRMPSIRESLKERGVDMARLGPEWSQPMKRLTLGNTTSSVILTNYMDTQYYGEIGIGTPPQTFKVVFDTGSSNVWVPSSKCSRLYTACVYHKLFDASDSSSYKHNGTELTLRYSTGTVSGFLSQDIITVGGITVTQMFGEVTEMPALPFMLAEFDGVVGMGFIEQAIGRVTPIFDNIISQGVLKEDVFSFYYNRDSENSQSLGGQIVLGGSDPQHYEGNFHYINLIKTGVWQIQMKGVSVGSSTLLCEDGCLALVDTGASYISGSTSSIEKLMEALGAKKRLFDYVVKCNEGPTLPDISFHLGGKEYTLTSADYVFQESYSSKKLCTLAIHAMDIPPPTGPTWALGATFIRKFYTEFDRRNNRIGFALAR
In short: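 Plasma from salt-depleted, furosemide-treated monkeys (native renin and angiotensinogen) incubated with maleate buffer (pH 6.0), PMSF and inhibitor in DMSO for 60 min at 37 °C. Plasma renin activity was 3–8 ng AI/mL per h. Percent inhibition was taken vs DMSO vehicle tubes, and IC50 from six concentrations by nonlinear regression.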

Cathepsin D (Bos taurus) = target: T2, Cathepsin D (Bos taurus) (UniProt P80209); assay: (§1) Inhibitory activity against bovine cathepsin D was determined; settings: concentration not given here
T2 sequence (whole entry): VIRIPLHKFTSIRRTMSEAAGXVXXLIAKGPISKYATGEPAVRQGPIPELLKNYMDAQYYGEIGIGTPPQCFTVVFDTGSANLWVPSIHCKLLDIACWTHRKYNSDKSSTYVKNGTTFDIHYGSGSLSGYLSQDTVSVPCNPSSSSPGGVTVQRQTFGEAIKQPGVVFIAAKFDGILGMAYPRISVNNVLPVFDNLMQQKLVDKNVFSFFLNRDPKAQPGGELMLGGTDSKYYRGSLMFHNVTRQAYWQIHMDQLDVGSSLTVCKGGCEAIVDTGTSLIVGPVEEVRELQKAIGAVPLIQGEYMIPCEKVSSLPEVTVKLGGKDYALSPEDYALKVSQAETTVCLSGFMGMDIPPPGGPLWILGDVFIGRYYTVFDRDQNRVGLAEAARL
In short: (§2)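 Bovine cathepsin D activity assayed in duplicate as hydrolysis of bovine hemoglobin (2× crystallized) at pH 3.2, 37 °C. Net absorbance at 280 nm read in acid-precipitated supernatants of inhibited vs uninhibited controls. IC50 from six inhibitor concentrations by nonlinear regression.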

[2] = Partition coefficient (logD7.4); settings: octanol/water
Renin (Homo sapiens) = target: T3, Renin (Homo sapiens) (UniProt P00797); assay: Inhibitory activity against monkey plasma renin was determined at 10e-5 M concentration; type: cell-free; settings: Cercopithecidae, target entry is the homologue from another species
T3 sequence (whole entry): T1 sequence (P00797 whole entry)
In short: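 Angiotensin I generated from monkey plasma (native renin and angiotensinogen) with maleate buffer pH 6.0, PMSF and inhibitor in DMSO, 60 min at 37 °C. Percent inhibition estimated against DMSO vehicle control tubes. Plasma renin activity 3–8 ng AI/mL per h.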

Renin [3] = target: T1, Renin; assay: Inhibitory activity against human plasma renin; type: cell-free
[4] = solubility in phosphate buffer at pH 7.4; type: physicochemical
Cathepsin D [5] = target: T4, Cathepsin D (Bos taurus, UniProt P80209); assay: Inhibitory activity against bovine Cathepsin D was determined; in short: as §2
T4 sequence (P80209 whole entry): T2 sequence (whole entry)

Cathepsin D [6] = target: T4, Cathepsin D; assay: as §1; in short: as §2
Renin [7] = target: T1, Renin; assay: Inhibitory activity against human plasma renin; G means not measured; type: cell-free

Structure (SMILES)	pIC50 (Renin [1])	pIC50 (Renin [3])	logD ([2]; pH 7.4, logD)	other results
CC(=O)NCC#CCC(NC(=O)C(Cc1cccc2ccccc12)Cc1cccc2ccccc12)C(=O)NC(CC1CCCCC1)[C@@H](O)CC(=O)N1CCOC(CCN)C1 (some centres not stated)	8.05			inhibition (Cathepsin D (Bos taurus)): 0.3%
CCC(C)CNC(=O)C[C@H](O)C(CC(C)C)NC(=O)C(CCCCNP(=O)(Oc1ccccc1)Oc1ccccc1)NC(=O)C(Cc1cccc2ccccc12)Cc1cccc2ccccc12 (some centres not stated)		6.13		logD ([2]; pH 7.4): 7.88; inhibition (Renin (Homo sapiens)): 48%
CCC(C)CNC(=O)C[C@H](O)C(CC(C)C)NC(=O)C(CCCCNS(=O)(=O)c1ccc(C)cc1)NC(=O)C(Cc1cccc2ccccc12)Cc1cccc2ccccc12 (some centres not stated)		5.52	6.7	inhibition (Renin (Homo sapiens)): 48%
NCCC1CN(C(=O)C[C@H](O)C(CC2CCCCC2)NC(=O)C(CC#CC/N=C(/N)N[N+](=O)[O-])NC(=O)C(Cc2cccc3ccccc23)Cc2cccc3ccccc23)CCO1 (some centres not stated)				inhibition (Cathepsin D (Bos taurus)): 0.7%
C/N=C(\S)NCCCCC(NC(=O)C(Cc1cccc2ccccc12)Cc1cccc2ccccc12)C(=O)NC(CC(C)C)[C@@H](O)CC(=O)NC(CC(C)C)C(=O)NCc1ccccc1 (some centres not stated)	7.00	7.22	6.7	solubility [4]: < 10 µg/mL

Now from value to compound, other results behind:

pIC50 (Renin [1])	pIC50 (Renin [3])	logD ([2]; pH 7.4, logD)	Structure (SMILES)	other results
7.64	7.89	5.71	CCC(C)CNC(=O)C[C@H](O)C(CC(C)C)NC(=O)C(CCCC/N=C(/S)NC)NC(=O)C(Cc1cccc2ccccc12)Cc1cccc2ccccc12 (some centres not stated)	solubility [4]: < 10 µg/mL; pIC50 (Cathepsin D [5]): 6.11
8.34		5.32	CCC(C)CNC(=O)C[C@H](O)C(CC(C)C)NC(=O)C(CC#CCNC(C)=O)NC(=O)C(Cc1cccc2ccccc12)Cc1cccc2ccccc12 (stereo in doubt; 55a)	pIC50 (Cathepsin D [6]): 7.11; pIC50 (Renin [7]): 8.70
